Laboratory results as given in ChEMBL document CHEMBL3779898, “3,3'-OH curcumin causes apoptosis in HepG2 cells through ROS-mediated pathway” (Eur J Med Chem, 2016).
pIC50: −log10 of the molar value.

System: HepG2
Assay: Cytotoxicity against human HepG2 cells assessed as reduction in cell viability after 48 hrs by MTT assay
Type: functional, cell-based
Conditions: HepG2, 48 h
Outline: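 HepG2 seeded at 3×10^3/well, grown 24 h, then exposed to compounds for 48 h. MTT (0.5 mg/mL) added for 4 h, formazan dissolved in DMSO, absorbance read at 570 nm. IC50 = concentration giving 50% loss of viability; mean ± SD of three determinations.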

Row | SMILES | pIC50
1 | O=C(/C=C/c1ccc(C(F)(F)F)cc1)CC(=O)/C=C/c1ccc(C(F)(F)F)cc1 | < 3.70
2 | O=C(/C=C/c1ccccc1)CC(=O)/C=C/c1ccccc1 | < 3.70
3 | COc1cccc(/C=C/C(=O)CC(=O)/C=C/c2cccc(OC)c2)c1 | 4.08
4 | COc1cc(/C=C/C(=O)CC(=O)/C=C/c2ccc(O)c(OC)c2)ccc1O [CURCUMIN] | 4.28
5 | O=C(/C=C/c1cccc(C(F)(F)F)c1)CC(=O)/C=C/c1cccc(C(F)(F)F)c1 | < 3.70
6 | O=C(/C=C/c1ccc(O)cc1)CC(=O)/C=C/c1ccc(O)cc1 [BISDEMETHOXYCURCUMIN] | 4.12
